Here are results for six compounds from ChEMBL document CHEMBL3758134, “Avertoxins A-D, Prenyl Asteltoxin Derivatives from Aspergillus versicolor Y10, an Endophytic Fungus of Huperzia serrata” (J Nat Prod, 2015).

The nature of assay [1]: Antiproliferative activity against human HCT116 cells assessed as cell viability after 72 hrs by SRB assay. The format is functional, cell-based. The following applies: HCT-116, 72 h. The procedure, abridged:
(§1)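 Cells grown in DMEM with 10% FBS and exposed to compound for 72 h. Viability read by sulforhodamine B (SRB) staining.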
For orientation: In SRB staining, fixed cells bind dye roughly in proportion to their protein.

For a further assay, the system named is MDA-MB-231. Description: Antiproliferative activity against human MDA-MB-231 cells assessed as cell viability after 72 hrs by SRB assay. Conditions: MDA-MB-231, 72 h. In kind it is functional, cell-based. The procedure, abridged: as §1
Another assay has as its system HeLa. Description: Antiproliferative activity against human HeLa cells assessed as cell viability after 72 hrs by SRB assay. The format is functional, cell-based. The procedure, abridged: as §1
The next assay concerns the target Acetylcholinesterase (Homo sapiens, UniProt P22303). Description: Inhibition of human acetylcholinesterase after 30 mins by microplate reader-based Ellman's method.

Acetylcholinesterase, sequence (P22303 whole entry): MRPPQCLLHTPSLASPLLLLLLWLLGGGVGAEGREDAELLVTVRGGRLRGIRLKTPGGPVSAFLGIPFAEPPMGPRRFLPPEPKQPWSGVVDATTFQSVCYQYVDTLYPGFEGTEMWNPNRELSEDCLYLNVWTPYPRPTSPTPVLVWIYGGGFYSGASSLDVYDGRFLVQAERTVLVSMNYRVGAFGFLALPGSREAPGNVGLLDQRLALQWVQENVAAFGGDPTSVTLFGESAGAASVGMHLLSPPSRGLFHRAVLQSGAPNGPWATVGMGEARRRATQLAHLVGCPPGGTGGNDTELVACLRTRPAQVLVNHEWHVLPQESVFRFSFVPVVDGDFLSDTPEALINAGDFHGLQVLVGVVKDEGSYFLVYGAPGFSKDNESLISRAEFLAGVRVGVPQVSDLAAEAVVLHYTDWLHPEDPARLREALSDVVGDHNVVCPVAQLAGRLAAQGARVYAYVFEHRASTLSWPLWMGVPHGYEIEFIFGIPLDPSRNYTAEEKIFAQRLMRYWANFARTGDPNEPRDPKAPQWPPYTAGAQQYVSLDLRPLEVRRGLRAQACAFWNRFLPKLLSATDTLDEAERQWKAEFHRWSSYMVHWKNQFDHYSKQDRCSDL

Turning to `CC[C@H]1O[C@@H]2O[C@H](/C=C/C=C/C=C/c3oc(=O)cc(OC)c3C)[C@H](O)[C@]2(C)[C@@]1(C)O`, the IC50 (in assay [1]; in the assay with MDA-MB-231; in the assay on HeLa) was > 50 µM in each case.

`CC[C@H]1O[C@@H]2O[C@H](/C=C/C=C/C=C/c3oc(=O)cc(OC/C=C(\C)C(=O)OC)c3C)[C@H](O)[C@]2(C)[C@@]1(C)O`: the 50% inhibitory concentration (IC50) (usually the concentration at which inhibition is half-maximal) is 9 µM in assay [1], 35 µM in the assay on MDA-MB-231, > 50 µM in the assay on HeLa and 14.9 µM against Acetylcholinesterase.

Take `CC[C@H]1O[C@@H]2O[C@H](/C=C/C=C/C=C/c3oc(=O)c4c(c3C)O[C@H](C)C4(C)C)[C@H](O)[C@]2(C)[C@@]1(C)O`: the IC50 in assay [1] was 50 µM; with MDA-MB-231, > 50 µM; in the assay on HeLa, 48 µM.

With `CC[C@H]1O[C@@H]2O[C@H](/C=C/C=C/C=C/c3oc(=O)cc(OCC=C(C)C)c3C)[C@H](O)[C@]2(C)[C@@]1(C)O`, the results for the IC50 (in assay [1]; with MDA-MB-231; with HeLa) were 44 µM, 37 µM and 48 µM, respectively.

For the compound `COC(=O)/C(C)=C/COc1cc(=O)oc(/C=C/C=C/C=C/[C@H]2O[C@H]3O[C@H](C)[C@](C)(O)[C@@]3(C)[C@H]2O)c1C`, the IC50 amounted to 21 µM in assay [1], 28 µM in the assay with MDA-MB-231 and 11 µM in the assay with HeLa.

In the case of `COc1cc([C@@H]2c3cc4c(cc3[C@@H](O[C@@H]3O[C@@H]5CO[C@@H](C)O[C@H]5[C@H](O)[C@H]3O)[C@H]3COC(=O)[C@H]23)OCO4)cc(OC)c1O` [ETOPOSIDE], the IC50 stood at 26.1 µM in assay [1], 4.2 µM in the assay with MDA-MB-231 and 3.2 µM in the assay with HeLa.
